Measurements: article PMC8828683 (Stem Cell Reports, 2022)

Experiments:
SCUi24 iPSC [1] = assay: Cellular ATP level; assay type: cell-based, human; conditions: read-out: IC50 ATP
Procedure, shortened: (§1)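 Cellular ATP was measured with a CellTiter-Glo luminescence viability assay after exposure to a concentration range of test compound. IC50 is the average of three independent assays. Mean IC50s across differentiated or human pluripotent lines, and their ratio, are derived from the per-line values.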

WA01/H1 ESC [2] = assay: Live cells / PCD by FACS of nonpermeabilized cells stained with annexin-V and PI; assay type: cell-based, human; conditions: read-out: IC50 Live Cells
Procedure, shortened: (§2)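 Cells were seeded so that vehicle wells stayed subconfluent, then treated with a range of test compound concentrations for 4 days. Without permeabilization, they were stained with annexin-V-FITC and propidium iodide and analysed by flow cytometry. Double-negative cells (Q3) were scored as live and Q1+Q2 as programmed death. Vehicle was set to 100% viable and 0% dead. Results are the mean of three independent assays with SEM; group averages and ratios are derived from the IC50s.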

[3] = test system: SCUi24-diff (spontaneously differentiated SCUi24 iPSCs); assay: Cells with <2N DNA by FACS of permeabilized cells stained with PI; assay type: cell-based, human; conditions: read-out: IC50 DNA (50% of cells with <2N DNA)
Procedure, shortened: (§3)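 Cells were exposed to a range of test compound concentrations alongside vehicle (DMSO) controls. They were then permeabilized, stained with propidium iodide, and DNA content was read by flow cytometry. IC50 is the concentration at which 50% of cells hold <2N DNA, from 3 independent repetitions with SEM. Line averages and differentiated/pluripotent ratios are derived from these IC50s. NTERA-2 was also run as a time course at 5 μM, normalized to vehicle at each time point.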

TERA-2 ECC = assay: Live cells / PCD by FACS of nonpermeabilized cells stained with annexin-V and PI; assay type: cell-based, human; conditions: read-out: IC50 Live Cells, 4 days
Procedure, shortened: as §2

WA01/H1 ESC [4] = assay: Cells with <2N DNA by FACS of permeabilized cells stained with PI; assay type: cell-based, human; conditions: read-out: IC50 DNA (50% of cells with <2N DNA)
Procedure, shortened: as §3

[5] = test system: HFF-1 normal skin fibroblast; assay: Live cells / PCD by FACS of nonpermeabilized cells stained with annexin-V and PI; assay type: cell-based, human; conditions: read-out: IC50 Live Cells; HFF-1
Procedure, shortened: as §2

GCT27D.C1 ECC = assay: Cells with <2N DNA by FACS of permeabilized cells stained with PI; assay type: cell-based, human
Procedure, shortened: as §3

[6] = test system: HBEC normal lung epithelial; assay: Cellular ATP level; assay type: cell-based, human; conditions: read-out: IC50 ATP
Procedure, shortened: as §1

differentiated cells [7] = assay: ATP loss, summary over differentiated cell lines; assay type: cell-based; conditions: read-out: IC50 ATP loss, on average
Procedure, shortened: as §1

NTERA-2 ECCs = assay: Immunoblotting of total cell extracts; assay type: cell-based, human
Procedure, shortened: (§4)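 Cells were cultured with 2.5 μM test compound for up to 96 h, and attached plus unattached cells were pooled. Whole-cell RIPA lysates were run on 4–12% Bis-Tris gels, transferred to nitrocellulose and blocked in 5% milk/TBS. Primary antibodies went on overnight at 4°C, followed by infrared secondary antibodies and imager quantitation. Each blot carried untreated U2OS as a shared standard, with Ponceau-S histones for normalization and lighter exposures for quantitation. Adriamycin for 24 h (NTERA-2 1 μM, H108 2 μM) served as a DNA-break control.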

[8] = test system: HFF-1 normal skin fibroblast; assay: Cells with <2N DNA by FACS of permeabilized cells stained with PI; assay type: cell-based, human; conditions: read-out: IC50 DNA (50% of cells with <2N DNA); HFF-1
Procedure, shortened: as §3

[9] = test system: Mouse Gmnn(fl/fl);ER-Cre/+ ESCs; assay: Cellular DNA content by FACS of permeabilized cells stained with PI; assay type: cell-based
Procedure, shortened: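 Mouse Gmnn(fl/fl);ER-Cre/+ embryonic stem cells were grown with 3 μM test compound (from a 20 mM DMSO stock) or DMSO vehicle for the indicated times. Attached and unattached cells were pooled, permeabilized and stained with propidium iodide. DNA content was measured by flow cytometry, scoring the fraction of cells with <2N DNA.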

SCUi24 iPSC [10] = assay: Cells with <2N DNA by FACS of permeabilized cells stained with PI; assay type: cell-based, human; conditions: read-out: IC50 DNA (50% of cells with <2N DNA)
Procedure, shortened: as §3

WA09/H9 ESC [11] = assay: Live cells / PCD by FACS of nonpermeabilized cells stained with annexin-V and PI; assay type: cell-based, human; conditions: read-out: IC50 Live Cells
Procedure, shortened: as §2

WA09/H9 ESC [12] = assay: Cells with <2N DNA by FACS of permeabilized cells stained with PI; assay type: cell-based, human
Procedure, shortened: as §3

H108 fibroblasts = assay: Immunoblotting of total cell extracts; assay type: cell-based, human
Procedure, shortened: as §4

[13] = Maximum solubility in DMSO; assay type: physicochemical
[14] = test system: H108 normal skin fibroblast; assay: Live cells / PCD by FACS of nonpermeabilized cells stained with annexin-V and PI; assay type: cell-based, human; conditions: read-out: IC50 Live Cells; H108, 4 days
Procedure, shortened: as §2

NTERA-2 ECC = assay: as above; assay type: cell-based, human; conditions: read-out: IC50 Live Cells; NTERA-2 ECC, 4 days
Procedure, shortened: as §2

[15] = test system: H108 normal skin fibroblast; assay: Cells with <2N DNA by FACS of permeabilized cells stained with PI; assay type: cell-based, human; conditions: read-out: IC50 DNA (50% of cells with <2N DNA)
Procedure, shortened: as §3

[16] = test system: HFF-1 normal skin fibroblast; assay: Cellular ATP level; assay type: cell-based, human; conditions: read-out: IC50 ATP
Procedure, shortened: as §1

WA01/H1 ESC [17] = assay: Cellular ATP level; assay type: cell-based, human; conditions: read-out: IC50 ATP
Procedure, shortened: as §1

[18] = test system: VeroE6 normal kidney epithelial; assay: Cellular ATP level; assay type: cell-based, monkey; conditions: read-out: IC50 ATP
Procedure, shortened: as §1

[19] = test system: VeroE6 normal kidney epithelial; assay: Cells with <2N DNA by FACS of permeabilized cells stained with PI; assay type: cell-based, monkey; conditions: read-out: IC50 DNA (50% of cells with <2N DNA)
Procedure, shortened: as §3

differentiated cells [20] = assay: DNA loss; assay type: cell-based; conditions: read-out: IC50 DNA loss, on average; average over differentiated cells
Procedure, shortened: as §3

[21] = ratio differentiated/pluripotent
[22] = NTERA-2, 2.5 μM WX8, normalized to histones
[23] = H108, 2.5 μM WX8, normalized to histones
[24] = H108 fibroblasts, 2.5 μM WX8 or 2 μM Adriamycin 24 h

Work on `C(=N\Nc1nc(Nc2ccccc2)nc(N2CCOCC2)n1)/c1c[nH]c2ccccc12` [WX8] yielded an IC50 (SCUi24 iPSC [1]) of 0.4 µM, an IC50 (WA01/H1 ESC [2]) of 1.9 µM and an IC50 [3] greater than 10 µM. The IC50 (TERA-2 ECC) was 5 µM, the IC50 (WA01/H1 ESC [4]) was 2 µM and the IC50 [5] was 75 µM. The “Range of sensitivity to WX8-induced cell death (DNA loss), H108/GCT27DC1” value (GCT27D.C1 ECC; [21]) was 700 fold, the IC50 (GCT27D.C1 ECC; read-out: IC50 DNA (50% of cells with <2N DNA), GCT27D.C1 ECC) was 0.2 µM and the IC50 [6] was 6 µM. The IC50 (differentiated cells [7]) was 15.8 µM, the CASP3 cleavage (NTERA-2 ECCs; NTERA-2, 2.5 μM WX8) was less than 2% and the PARP cleavage (NTERA-2 ECCs; NTERA-2, 2.5 μM WX8) was 41%. For the same molecule, the “Accumulation of p62 protein” value (NTERA-2 ECCs; [22]) was 9 fold, the “Accumulation of total LC3 protein” value (NTERA-2 ECCs; [22]) was 4 fold and the CASP12 cleavage (NTERA-2 ECCs; NTERA-2, WX8) was less than 2%. The “Cleaved CASP7” value (NTERA-2 ECCs; NTERA-2, WX8) was “not detected”, the IC50 [8] was 50 µM and the “Cells with <2N DNA” value ([9]; 3 μM WX8, 72 hr) was greater than 90%. The “Cells with <2N DNA” value ([9]; 3 μM WX8, within 32 h) was 50%, the IC50 (SCUi24 iPSC [10]) was 1 µM and the IC50 (WA09/H9 ESC [11]) was 2.5 µM. The “Range of sensitivity to WX8-induced cell death (DNA loss), HBEC/H9” value (WA09/H9 ESC [12]; [21]) was 5 fold, the IC50 (WA09/H9 ESC [12]; read-out: IC50 DNA (50% of cells with <2N DNA), WA09/H9 ESC) was 5 µM and the “Accumulation of p62 protein” value (H108 fibroblasts; [23]) was 13 fold. The “Accumulation of total LC3 protein” value (H108 fibroblasts; [23]) was 10 fold, the CASP3 cleavage (H108 fibroblasts; [24]) was “Neither WX8 nor Adriamycin induced cleavage” and the PARP cleavage (H108 fibroblasts; [24]) was “Neither WX8 nor Adriamycin induced cleavage”. For the same molecule, the Maximum solubility [13] was “about 30 mg WX8/350μL DMSO”, the IC50 [14] was 50 µM and the IC50 (NTERA-2 ECC) was 1.3 µM. The IC50 [15] was 140 µM, the IC50 [16] was 28 µM and the IC50 (WA01/H1 ESC [17]) was 1.6 µM. For the same molecule, the IC50 [18] was 14 µM, the IC50 [19] was 60 µM and the IC50 (differentiated cells [20]) was 67.5 µM.
